Assay outcomes as filed in PubChem BioAssay.
Hits are enriched below; roughly 3.1% of the tested compounds scored in any of these assays.
ADAM10 inh: inhibits human ADAM10; inhibition, % at 7 µM; recombinant ADAM10, EDANS/DABCYL FRET peptide cleavage, 3 h; 0.62% of 370,000 active; O14672;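 active = inhibition above a per-campaign cutoff equal to the mean of compounds falling between control-based bounds plus 3 SD, cut at about 20% in these data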;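 also: 0% = DMSO wells while the 100% control is not disclosed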
Target sequence (O14672 214-748 limits assumed): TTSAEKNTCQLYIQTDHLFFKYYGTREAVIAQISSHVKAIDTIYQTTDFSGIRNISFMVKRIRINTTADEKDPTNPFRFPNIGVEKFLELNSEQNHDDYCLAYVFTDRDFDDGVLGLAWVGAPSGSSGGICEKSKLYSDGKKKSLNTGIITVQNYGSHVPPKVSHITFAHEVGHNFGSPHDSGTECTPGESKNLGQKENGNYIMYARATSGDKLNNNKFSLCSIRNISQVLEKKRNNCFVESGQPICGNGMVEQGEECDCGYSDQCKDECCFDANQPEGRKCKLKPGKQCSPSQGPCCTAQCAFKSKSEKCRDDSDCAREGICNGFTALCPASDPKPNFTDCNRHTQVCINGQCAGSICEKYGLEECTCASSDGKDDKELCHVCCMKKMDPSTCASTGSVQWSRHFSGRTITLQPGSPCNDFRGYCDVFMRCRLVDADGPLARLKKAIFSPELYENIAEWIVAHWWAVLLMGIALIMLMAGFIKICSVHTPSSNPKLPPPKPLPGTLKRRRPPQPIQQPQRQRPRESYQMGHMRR
V-ATPase pHluor: regulators of yeast V-ATPase proton transport; S. cerevisiae, pHLuorin cytosolic pH fluorescence; response, % at 10 µM; 0.37% of 350,000 active; in the data active = response mostly above about 7.3%, no sharp cut-off; inactive = mostly below about 5.4%; also: actives read high
aDG glyco up: increases alpha dystroglycan glycosylation. Pro5-aDG cells, alpha-DG glycosylation AlphaScreen (IIH6); 0% Pro5, 100% B10-LARGE cell signal. activation, % at 10 µM. 0.22% of 360,000 active;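 active = activation of at least 8% versus controls, or a plate z-score of at least 8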;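 also: Pro5 are CHO cells carrying HIG-tagged alpha-DG that lacks glycosylation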
Hep lipid drop: modulators of hepatic lipid droplet formation; AML12 mouse hepatocytes, oleate lipid droplets, BODIPY imaging; inhibition, % at 6.5 µM; 0.4% of 240,000 active; AID 1656;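 active = lipid droplet intensity inhibited by at least 50%, with more than 500 cells counted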
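Material – mouse AML12 hepatocyte cell line, fixed after treatment · Compound dosing – one dose, 6.5 µM compound · Times – compound with oleate, overnight · Measured by – Image-based BODIPY and DAPI two-channel analysis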
MPTP inh: permeability transition pore inhibition; isolated mouse mitochondria, Ca2+ swelling absorbance, 30 min; inhibition, % at 10 µM; 1.4% of 360,000 active;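 active = inhibition of 50% or more, scaled per plate between neutral and stimulator controls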;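 also: 0% = DMSO wells given calcium and 100% = 1 mM EGTA wells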
ADAM17 inh: ADAM17 inhibition, QFRET primary screen. P78536. recombinant ADAM17, EDANS/DABCYL FRET peptide cleavage. inhibition, % at 6.95 µM. 0.83% of 370,000 active. AID 720648;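 active = inhibition above the mean of compounds lying between control limits plus 3 SD, set per campaign, cut at about 8.5% in these data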;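 also: 0% = DMSO-only wells as the low control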
ADAM10 confirm: confirmation of inhibitors of human ADAM10 | shares compounds with ADAM10 inh | ADAM10 QFRET peptide cleavage, EDANS fluorescence | inhibition, % at 6.95 µM | 1% of 2,100 active | AID 743208;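 active = inhibition above about 20% chosen separately for each screening run, limit read from the data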;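 also: 0% = DMSO wells and 100% = marimastat wells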
ADAM17 ctr: ADAM17 inhibition, counter-screen for ADAM10 exosite hits | shares compounds with ADAM10 inh | ADAM17 QFRET peptide cleavage, EDANS fluorescence | inhibition, % at 6.95 µM | 0.5% of 2,100 active;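 active = mean triplicate inhibition above the solvent-only control wells' mean plus 3 SD, cut at about 12% in these data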;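 also: 0% = DMSO wells and 100% = marimastat wells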
ADAM10 ctr: counter-screen for ADAM17 exosite inhibitors: inhibitors of human ADAM10. shares compounds with ADAM17 inh. recombinant ADAM10, EDANS/DABCYL FRET peptide cleavage, 3 h. inhibition, % at 6.95 µM. 47% of 2,900 active;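 active = mean inhibition over the triplicate runs exceeds the activity threshold set in the earlier primary screen, cut at about 20% in these data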;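 also: 0% = DMSO wells and 100% = marimastat wells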
ADAM17 confirm: confirmation of inhibitors of human ADAM17. recombinant ADAM17, EDANS/DABCYL QFRET peptide cleavage. inhibition, % at 6.95 µM. AID 743257. 65% of 2,900 active. shares compounds with ADAM17 inh;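 active = mean inhibition across replicates above the hit cutoff set in the primary screen, cut at about 8.5% in these data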;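 also: 0% = DMSO wells and 100% = marimastat wells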
An asterisk follows results filed as active; / = no result shown.

SMILES | ADAM10 inh | V-ATPase pHluor | aDG glyco up | Hep lipid drop | MPTP inh | ADAM17 inh | ADAM10 ctr | ADAM17 confirm | others
COc1ccc(Nc2nc(N)nc(CSC(=S)N3CCCCC3C)n2)cc1 (stereo unspecified) | 11 | 4 | 0 | -14 | 3 | 9.7* | 13 | 10*
O=C(CCc1ccc(S(=O)(=O)NC2CCCCC2)cc1)Nc1ccccc1 | 2 | -1 | 0 | 1 | 1 | -4 | / | /
COc1ccc(CNC(=O)C(C)n2ccc3cc(S(=O)(=O)N4CCCCCC4)ccc32)cc1 (stereo unspecified) | 28* | 1 | 0 | 2 | 1 | 12* | 22* | 16* | ADAM10 confirm=3;ADAM17 ctr=2
COC(=O)[C@]12C[C@H](CC(=O)NCCCCc3ccccc3)C(=O)N(Cc3ccco3)C1=C[C@H](C(C)C)O[C@@H]2C1CC1 | 9 | / | / | / | / | 7 | / | /
O=[N+]([O-])c1cc(C(F)(F)F)ccc1NCCc1c[nH]c2ccc(O)cc12 | 31* | 3 | 0 | 16 | 3 | 13* | 27* | 14* | ADAM10 confirm=5;ADAM17 ctr=1
Cc1cccc(NC(=O)C2C(c3ccccc3)C2(Cl)Cl)c1 (stereo unspecified) | 21* | -2 | 0 | 0 | 15 | 11* | 24* | 14* | ADAM10 confirm=5;ADAM17 ctr=2
CCOC(=O)c1cc(-c2ccccc2C)nn1CC1CC(c2ccc(OC)cc2)=NO1 (stereo unspecified) | 21* | -5 | 0 | / | 2 | 10* | 18 | 10* | ADAM10 confirm=5;ADAM17 ctr=1
COc1ccc(OC)c(-c2csc(NC(=O)CSc3ccc(Br)cc3)n2)c1 | 4 | 1 | 0 | -7 | 39 | 3 | / | /
COC(=O)C(C(=O)OC)[C@H]1C=C[C@@H](C(=O)NS(=O)(=O)c2ccc(C)cc2)N(C(C)=O)C1 | -5 | / | / | / | / | 0 | / | /
CCCCOCCCNC(=O)C[C@H]1C[C@@]2(C(=O)OC)C(=C[C@H](C3CCCC3)O[C@@H]2C)N(Cc2ccco2)C1=O | 5 | / | / | / | / | 6 | / | /
COc1ccc(CC(=O)NC2CCCCN(Cc3ccc(Cl)cc3)C2=O)cc1OC (stereo unspecified) | -8 | / | / | / | / | -6 | / | /
COc1ccccc1C(CCNS(=O)(=O)c1ccc(C)cc1)c1ccco1 (stereo unspecified) | 21* | 8 | 0 | 12 | 9 | 9.3* | 27* | 18* | ADAM10 confirm=5;ADAM17 ctr=2
CN(C)CC(=O)N[C@@H]1C[C@@H]2O[C@@H](CO)CC[C@@H]2O[C@@H]1CCc1ccc(C#Cc2ccccc2)cc1 | 1 | / | / | / | / | 2 | / | /
CCCCCN1CCCCC(NC(=O)c2ccc(F)cc2)C1=O (stereo unspecified) | 0 | / | / | / | / | -2 | / | /
CCOC(=O)c1ccc(S(=O)(=O)N2CCNCC2)cc1 | -7 | -5 | 2 | / | 0 | -3 | / | /
Cc1cc(NS(=O)(=O)c2ccc(NC(=O)CSc3nc4sc(C)c(C)c4c(=O)n3Cc3ccco3)cc2)nc(C)n1 | 5 | / | / | / | / | 3 | / | /
Cc1ccc(NS(=O)(=O)c2ccc(N3CCN(c4ccc(O)cc4)CC3)c([N+](=O)[O-])c2)c(C)c1 | 20* | 0 | 1 | -20 | 4 | 10* | 32* | 19* | ADAM10 confirm=6;ADAM17 ctr=-1
CCOC(=O)C1(CCOc2ccccc2)CCN(Cc2nccn2CC)CC1 | 0 | 2 | 1 | -27 | 6 | -1 | / | /
O=S(=O)(c1ccccc1)N(CC(F)(F)F)c1ccc(C(O)(C(F)(F)F)C(F)(F)F)cc1 | 49* | / | 0 | / | 4 | 22* | 37* | 22* | ADAM10 confirm=0;ADAM17 ctr=1
O=C(CSc1nc2ccccc2n1Cc1ccccc1)NN=C/C=C/c1ccccc1 | 19 | / | / | / | / | 5 | / | /
C=CCOC(=O)N[C@H](c1cccc(OC)c1)[C@H](C)/C=C/CC(=O)OC | -7 | / | / | / | / | -3 | / | /
COc1ccc(C(=O)NC(=S)NNC(=O)[C@H]2C[C@@H]2c2ccccc2)cc1OC | 32* | 1 | 0 | 2 | -1 | 11* | -18 | -1 | ADAM10 confirm=3;ADAM17 ctr=3
O=C1c2cccc(OCC(=O)N3CCCc4ccccc43)c2CCN1Cc1ccccc1 | 3 | -1 | 0 | -1 | 0 | 1 | / | /
COc1cccc(C(Nc2ccccn2)c2oc(CO)cc(=O)c2O)c1 (stereo unspecified) | 1 | -1 | 0 | -12 | 2 | 13* | 27* | 29*
N=C(N)SCc1ccccn1 | -2 | 1 | 0 | 17 | -2 | -2 | / | /
SMILES | ADAM10 inh | V-ATPase pHluor | aDG glyco up | Hep lipid drop | MPTP inh | ADAM17 inh | ADAM10 ctr | ADAM17 confirm | others
Cc1cccc(Nc2nc(N)c([N+](=O)[O-])c(NCc3ccco3)n2)c1 | 31* | -4 | 0 | 18 | 22 | 16* | 20* | 10* | ADAM10 confirm=2;ADAM17 ctr=1
Cc1ccc(C)c(N2N=C(C(=O)Nc3ccc(S(=O)(=O)N4CCCC4)cc3)CCC2=O)c1 | 5 | -2 | 0 | 15 | 2 | 0 | / | /
CCOc1ccccc1NC1=CC(=O)CC(c2ccccc2)C1 (stereo unspecified) | 22* | 2 | 0 | / | -4 | 10* | -4 | -1 | ADAM10 confirm=1;ADAM17 ctr=0
CCN(c1ccc(NC(=O)COC(=O)/C=C/c2cccs2)cc1)C(C)C | 34* | -1 | 0 | 2 | 1 | 17* | 33* | 18* | ADAM10 confirm=5;ADAM17 ctr=5
COc1cc(/C=N/NC(=O)COc2ccc(Cl)cc2)ccc1OS(=O)(=O)c1ccc(C)cc1 | 27* | 3 | 2 | -15 | 6 | 11* | 51* | 34* | ADAM10 confirm=15;ADAM17 ctr=4
OC(COc1ccccc1)CN1CCC(Cc2ccccc2)CC1 (stereo unspecified) | 8 | 5 | 0 | -6 | 1 | -1 | / | /
O=C(OCc1cn(Cc2ccccc2Cl)nn1)N1CCOCC1 | 8 | / | / | / | / | 1 | / | /
CCOC(=O)N1CCC(NC(=O)c2cc(S(=O)(=O)NCCc3ccccc3)ccc2F)CC1 | -6 | 3 | 1 | 0 | 7 | 3 | / | /
Cc1ccc2c(c1)C(CS(=O)(=O)NCc1ccc(F)cc1)NC2 (stereo unspecified) | -5 | / | / | / | / | 0 | / | /
CCOC(=O)[C@]12CCCC=C1N(Cc1cccc3ccccc13)C(=O)[C@H](CC(=O)NCc1cccs1)C2 | 27* | / | 0 | / | -3 | 10* | 26* | 16* | ADAM10 confirm=4;ADAM17 ctr=2
O=C(CN1CCN(S(=O)(=O)c2ccc(Br)cc2)CC1)N/N=C/c1ccc(Cl)c([N+](=O)[O-])c1 | 26* | -6 | -1 | -3 | -1 | 11* | 26* | 14* | ADAM10 confirm=2;ADAM17 ctr=0
